Measurements as given in ChEMBL document CHEMBL3616416, “Imidazolidine-4-one derivatives in the search for novel chemosensitizers of Staphylococcus aureus MRSA: synthesis, biological evaluation and molecular modeling studies” (Eur J Med Chem, 2015).
Values after ≈ are worked out from the molar mass of the structure shown. Active and inactive are the calls of the source. No cut-off for these calls is given here.

What was measured:
[1] = tested on: Staphylococcus aureus; test: Antimicrobial activity against methicillin-resistant Staphylococcus aureus HEMSA incubated for 20 hrs by serial dilution broth microplate method; type: functional
Summary of the method: (§1)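 Broth microdilution MIC per CLSI in Mueller-Hinton broth against clinical isolate MRSA HEMSA 5. Bacterial suspension adjusted to OD 0.5, diluted 1:100 and added to serial two-fold dilutions of test agent. Ampicillin/sulbactam used at 2:1 ratio. Growth read after 20 h at 37 °C.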

[2] = tested on: Staphylococcus aureus; test: Antimicrobial activity against Staphylococcus aureus ATCC 25923 incubated for 20 hrs by serial dilution broth microplate method; type: functional; conditions: ATCC 25923, 20 h
Summary of the method: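 Broth dilution per CLSI in Mueller-Hinton broth, serial two-fold dilutions; compounds alone against reference strain, inoculum from suspension at OD 0.5 diluted 1:100; read after 20 h at 37 °C. MIC taken as lowest concentration inhibiting growth.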

[3] = target: T1, Methicillin resistance mecR1 protein (Staphylococcus aureus) (UniProt P0A0B1); test: Inhibition of MecR1 in methicillin-resistant Staphylococcus aureus HEMSA assessed as reduction in oxacillin A MIC at 0.0078 mM incubated for 20 hrs by serial dilution broth microplate method
T1 sequence (whole entry): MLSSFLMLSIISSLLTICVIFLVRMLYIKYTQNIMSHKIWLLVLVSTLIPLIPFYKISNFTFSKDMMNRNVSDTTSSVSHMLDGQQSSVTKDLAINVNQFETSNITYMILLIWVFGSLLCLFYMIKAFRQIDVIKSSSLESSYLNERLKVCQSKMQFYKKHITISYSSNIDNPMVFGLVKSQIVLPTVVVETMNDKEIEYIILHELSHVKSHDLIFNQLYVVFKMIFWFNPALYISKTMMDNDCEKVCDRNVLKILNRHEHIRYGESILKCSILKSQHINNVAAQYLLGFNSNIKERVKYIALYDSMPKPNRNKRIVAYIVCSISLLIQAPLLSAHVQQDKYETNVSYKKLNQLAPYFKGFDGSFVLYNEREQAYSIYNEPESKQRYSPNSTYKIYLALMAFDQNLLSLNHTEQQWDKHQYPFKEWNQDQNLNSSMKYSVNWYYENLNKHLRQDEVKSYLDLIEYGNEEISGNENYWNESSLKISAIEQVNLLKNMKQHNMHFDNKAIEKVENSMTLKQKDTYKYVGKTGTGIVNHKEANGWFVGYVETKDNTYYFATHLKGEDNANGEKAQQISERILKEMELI
Summary of the method: (§2)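 Chemosensitization in MRSA HEMSA 5 measured by CLSI broth microdilution in Mueller-Hinton broth. Serial two-fold dilutions of antibiotic (oxacillin, cloxacillin, ampicillin/sulbactam 2:1, ciprofloxacin or neomycin) combined with compound at fixed concentration not exceeding ¼ of its own MIC. Inoculum OD 0.5 diluted 1:100. Read after 20 h at 37 °C. Result given as fold reduction of antibiotic MIC.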

[4] = tested on: Staphylococcus aureus; test: Potentiation of oxacillin-induced antibacterial activity against Staphylococcus aureus ATCC 25923 assessed as reduction in oxacillin MIC at 0.0039 mM incubated for 20 hrs by serial dilution broth microplate method; type: functional
[5] = target: T1, Methicillin resistance mecR1 protein (Staphylococcus aureus); test: Inhibition of MecR1 in methicillin-resistant Staphylococcus aureus HEMSA assessed as reduction in cloxacillin MIC at 0.0078 mM incubated for 20 hrs by serial dilution broth microplate method; summary of the method: as §2
[6] = target: T1, Methicillin resistance mecR1 protein (Staphylococcus aureus); test: Inhibition of MecR1 in methicillin-resistant Staphylococcus aureus HEMSA assessed as reduction in ampicillin and sulbactam MIC at 0.0078 mM incubated for 20 hrs by serial dilution broth microplate method; summary of the method: as §2
[7] = tested on: Staphylococcus aureus; test: Potentiation of […] antibacterial activity against Staphylococcus aureus ATCC 25923 assessed as reduction in cloxacillin MIC incubated for 20 hrs by serial dilution broth microplate method; type: functional, organism-based
[8] = tested on: Staphylococcus aureus; test: Potentiation of […] antibacterial activity against Staphylococcus aureus ATCC 25923 assessed as reduction in ampicillin and sulbactam MIC MIC incubated for 20 hrs by serial dilution broth microplate method; type: functional, organism-based
[9] = target: T1, Methicillin resistance mecR1 protein (Staphylococcus aureus); test: Inhibition of MecR1 in methicillin-resistant Staphylococcus aureus HEMSA assessed as reduction in ciprofloxacin MIC at 0.0078 mM incubated for 20 hrs by serial dilution broth microplate method; summary of the method: as §2
[10] = target: T1, Methicillin resistance mecR1 protein (Staphylococcus aureus); test: Inhibition of MecR1 in methicillin-resistant Staphylococcus aureus HEMSA assessed as reduction in neomycin MIC at 0.0078 mM incubated for 20 hrs by serial dilution broth microplate method; summary of the method: as §2
[11] = tested on: Staphylococcus aureus; test: Potentiation of ciprofloxacin -induced antibacterial activity against Staphylococcus aureus ATCC 25923 assessed as reduction in […] MIC incubated for 20 hrs by serial dilution broth microplate method; type: functional, organism-based
[12] = tested on: Staphylococcus aureus; test: Potentiation of neomycin-induced antibacterial activity against Staphylococcus aureus ATCC 25923 assessed as reduction in […] MIC incubated for 20 hrs by serial dilution broth microplate method; type: functional, organism-based
[13] = tested on: Staphylococcus aureus; test: Resistance index, ratio of MIC for methicillin-resistant Staphylococcus aureus HEMSA to MIC for Staphylococcus aureus ATCC 25923; type: functional
[14] = Toxicity against HEK293 cells assessed as cell viability at 0.125 mM incubated for 48 hrs by EZ4U colorimetric assay; type: cell-based; conditions: human, read-out: Activity
Summary of the method: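 HEK-293 cells in DMEM with 10% FBS, penicillin/streptomycin, 37 °C, 5% CO2; seeded 1.5×10^4 cells/well, 24 h to 60% confluence; compound 0.01–250 µM for 48 h; EZ4U tetrazolium reagent 5 h, absorbance at 492 nm; doxorubicin positive control (0.005–100 µM); four repetitions.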

[15] = target: T1, Methicillin resistance mecR1 protein (Staphylococcus aureus); test: Inhibition of MecR1 in methicillin-resistant Staphylococcus aureus HEMSA assessed as reduction in oxacillin A MIC at 0.125 mM incubated for 20 hrs by serial dilution broth microplate method; summary of the method: as §2
[16] = tested on: Staphylococcus aureus; test: Potentiation of oxacillin-induced antibacterial activity against Staphylococcus aureus ATCC 25923 assessed as reduction in oxacillin MIC at 0.125 mM incubated for 20 hrs by serial dilution broth microplate method; type: functional
[17] = target: T1, Methicillin resistance mecR1 protein (Staphylococcus aureus); test: Inhibition of MecR1 in methicillin-resistant Staphylococcus aureus HEMSA assessed as reduction in cloxacillin MIC at 0.125 mM incubated for 20 hrs by serial dilution broth microplate method; summary of the method: as §2
[18] = target: T1, Methicillin resistance mecR1 protein (Staphylococcus aureus); test: Inhibition of MecR1 in methicillin-resistant Staphylococcus aureus HEMSA assessed as reduction in ampicillin and sulbactam MIC at 0.125 mM incubated for 20 hrs by serial dilution broth microplate method; summary of the method: as §2
[19] = target: T1, Methicillin resistance mecR1 protein (Staphylococcus aureus); test: Inhibition of MecR1 in methicillin-resistant Staphylococcus aureus HEMSA assessed as reduction in ciprofloxacin MIC at 0.125 mM incubated for 20 hrs by serial dilution broth microplate method; summary of the method: as §2
[20] = target: T1, Methicillin resistance mecR1 protein (Staphylococcus aureus); test: Inhibition of MecR1 in methicillin-resistant Staphylococcus aureus HEMSA assessed as reduction in neomycin MIC at 0.125 mM incubated for 20 hrs by serial dilution broth microplate method
[21] = tested on: Staphylococcus aureus; test: Antimicrobial activity against methicillin-resistant Staphylococcus aureus HEMSA incubated for 20 hrs in presence of sulbactam by serial dilution broth microplate method; type: functional; summary of the method: as §1
[22] = tested on: Staphylococcus aureus; test: Antimicrobial activity against Staphylococcus aureus ATCC 25923 incubated for 20 hrs in presence of sulbactam by serial dilution broth microplate method; type: functional; conditions: ATCC 25923, 20 h

O=C1NC(N2CCNCC2)=N/C1=C\c1ccc2c(c1)Cc1ccccc1-2
MIC [1]: 31.3 µM (≈ 10.8 µg/mL)
MIC [2]: 15.6 µM (≈ 5.37 µg/mL)
inhibition [3]: inactive
fold change (FC) [4]: 2
fold change (FC) [5]: 8
inhibition [6]: inactive
Activity [7]: inactive
Activity [8]: inactive
inhibition [9]: inactive
inhibition [10]: inactive
Activity [11]: inactive
Activity [12]: inactive
Ratio [13]: 2

O=C1NC(N2CCNCC2)=N/C1=C\c1c2ccccc2cc2ccccc12
MIC [1]: 500 µM (≈ 178 µg/mL)
MIC [2]: 500 µM (≈ 178 µg/mL)
viability at 48 h, 125 µM [14]: 91%
fold change (FC) [15]: 64
fold change (FC) [16]: 2
fold change (FC) [17]: 8
inhibition [18]: inactive
Activity [7]: inactive
Activity [8]: inactive
inhibition [19]: inactive
Activity [11]: inactive
Activity [12]: inactive
Ratio [13]: 1
inhibition [20]: inactive

CC1(C)S[C@@H]2[C@H](NC(=O)[C@H](N)c3ccccc3)C(=O)N2[C@H]1C(=O)O [AMPICILLIN]
Ratio [13]: 370
MIC [21]: 200 µM
MIC [22]: 0.54 µM
